Consider two compounds from ChEMBL document CHEMBL1131373, “Novel nonpeptide CCK-B antagonists: design and development of quinazolinone derivatives as potent, selective, and orally active CCK-B antagonists” (J Med Chem, 1998).

The nature of data set [1]: The compound was tested for systemic plasma clearance(CL) in rats and is expressed in mL/min/kg. In kind it is ADME, organism-based. Conditions: rat. The essentials: (§1)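 Fasted male Wistar rats, three per group, given a single oral nominal dose of 10 mg/kg or a single iv nominal dose of 5 mg/kg. Vehicle was either 25:40:35 ethanol/PEG400/5% dextrose water or 10:40:50 dimethylacetamide/PEG400/5% dextrose water. Heparinized plasma taken from a jugular vein cannula at serial times out to 24 h and assayed by validated HPLC-fluorescence. Noncompartmental analysis; %F = dose-normalized po AUC/iv AUC.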

For data set [2], the target named is T1, Gastrin/cholecystokinin type B receptor (Mus musculus, UniProt P56481).
T1 sequence (P56481 whole entry): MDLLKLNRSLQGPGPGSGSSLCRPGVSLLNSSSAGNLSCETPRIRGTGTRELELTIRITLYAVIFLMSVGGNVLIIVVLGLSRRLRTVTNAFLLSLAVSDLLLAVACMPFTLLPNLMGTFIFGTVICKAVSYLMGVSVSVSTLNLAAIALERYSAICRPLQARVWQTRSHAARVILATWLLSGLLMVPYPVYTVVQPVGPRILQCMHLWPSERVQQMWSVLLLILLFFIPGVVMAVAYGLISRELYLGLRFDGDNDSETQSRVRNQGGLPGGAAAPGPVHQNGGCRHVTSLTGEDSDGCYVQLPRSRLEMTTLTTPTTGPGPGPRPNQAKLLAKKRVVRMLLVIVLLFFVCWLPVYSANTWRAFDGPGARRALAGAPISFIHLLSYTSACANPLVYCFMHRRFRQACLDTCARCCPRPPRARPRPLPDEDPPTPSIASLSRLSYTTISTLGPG
The data set can be described thus: Binding affinity towards Cholecystokinin type B receptor (CCK-B) receptor in mouse cerebral cortex using [125I]bolton Hunter CCK-8 as radioligand. Type of data set: tissue-based.

Data set [3] can be described thus: The compound was tested for percent absolute oral bioavailability (%F) in rats. Type of data set: ADME, organism-based. The note with it: rat, in vivo. The essentials:
as §1

The target in data set [4] is T2, Cholecystokinin receptor type A (Rattus norvegicus, UniProt P30551).
T2 sequence (P30551 whole entry): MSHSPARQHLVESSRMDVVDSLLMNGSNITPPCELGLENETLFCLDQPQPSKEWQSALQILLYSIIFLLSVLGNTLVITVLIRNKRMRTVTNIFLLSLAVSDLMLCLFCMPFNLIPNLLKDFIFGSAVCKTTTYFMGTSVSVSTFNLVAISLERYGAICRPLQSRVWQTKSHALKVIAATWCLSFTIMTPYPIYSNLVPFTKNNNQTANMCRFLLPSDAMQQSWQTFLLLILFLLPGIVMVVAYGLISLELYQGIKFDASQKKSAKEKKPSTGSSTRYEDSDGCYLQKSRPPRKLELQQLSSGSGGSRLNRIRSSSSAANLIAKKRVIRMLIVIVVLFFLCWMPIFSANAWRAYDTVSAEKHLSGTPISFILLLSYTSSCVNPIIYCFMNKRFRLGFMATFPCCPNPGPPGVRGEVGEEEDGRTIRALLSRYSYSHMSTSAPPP
The data set can be described thus: Binding affinity towards Cholecystokinin type A receptor (CCK-A) receptor from rat pancreas using [125I]bolton Hunter CCK-8 as radioligand. The essentials: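 IC50 = concentration giving half-maximal inhibition of specific [125I]Bolton Hunter CCK-8 binding, with CCK-B sites from mouse cerebral cortex and CCK-A sites from rat pancreas. Weaker compounds given as % inhibition at 10 μM. Values are geometric means of at least three separate experiments; statistical errors 15% of the mean.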

Data set [5] is described as follows: The compound tested for maximum observed plasma concentration in rats and is expressed in microgram/mL. Type of data set: ADME, organism-based. Conditions: rat. The essentials: as §1
A short description of data set [6]: The compound was tested for the time to reach maximum observed plasma concentration in rats and is expressed in mins. Type of data set: ADME, organism-based. Conditions: rat. In short, it runs like this:
as §1

Data set [7] can be described thus: The compound was tested for percent absolute oral bioavailability (%F) in rats and value in parenthesis indicate percent relative standard deviation (% RSD). Conditions: rat, in vivo, read-out: F (%RSD). In kind it is ADME, organism-based. The essentials:
as §1

pIC50: −log10 of the molar value.

In data set [1], `CC(C)Oc1cccc(-n2c(NNC(=O)Nc3cccc(C(=O)OC(C)(C)C)c3)nc3ccccc3c2=O)c1` displayed a clearance of 18 mL/min/kg. The pIC50 is 8.72 in data set [2] and 5.53 in data set [4]. In addition, the bioavailability in data set [3] is < 5%. Also, the peak concentration (Cmax) in data set [5] was < 250 ng/mL.

For `CN(C)c1cccc(-n2c(NNC(=O)Nc3cccc(C#N)c3)nc3ccccc3c2=O)c1`, the clearance in data set [1] came out at 29.5 mL/min/kg. The pIC50 in data set [2] is 7.85; in data set [4] it was 5.15. Besides, the time to peak (Tmax) in data set [6] was 25 min. Moreover, the bioavailability in data set [7] amounted to 22%. Further, the peak level in data set [5] (Cmax) was 910 ng/mL.
